Source: PubChem (several laboratories)
ZTA DNA inh – counter-screen for EBNA-1 inhibitors: inhibitors of Epstein-Barr virus ZTA; ZTA-DNA binding, fluorescence polarization; inhibition, % at 11 µM; 0.15% of 320,000 active; in the data active = inhibition above about 33%
MLLE-PAM2 inh – inhibitors of PABP1 MLLE–PAM2 peptide binding, primary screen, biochemical, fluorescence polarization, FITC-PAM2, GST-MLLE | inhibition, % at 20 µM | 0.36% of 360,000 active | AID 588489, 2011; in the data active = inhibition above about 35%, passing the limit was not always enough
HCV NS3 hel inh – inhibitors of HCV NS3 helicase, primary screen, biochemical, Cy5 molecular beacon fluorescence | Hepatitis C virus NS3 helicase | 0.56% of 290,000 active | NS3 helicase DNA unwinding | inhibition, % at 10.9 µM | AID 1800, 2009;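 active = inhibition above the mean of all tested compounds plus 3 SD, set per campaign, cut at about 35% in these data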
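Assay system – hepatitis C virus NS3 helicase domain fragment enzyme · Buffer or medium – MOPS pH 6.5, MgCl2, DTT, Tween20, BSA · Reagent – Cy5/quencher beacon DNA duplex and ATP to start · Compound – single 10.9 µM dose · Timing – 1 h at 25 °C · Technique – Cy5 beacon fluorescence read at start and 1 h · Measure – % inhibition of unwinding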
EBNA-1 inhibitor – EBNA-1 DNA-binding inhibitors, primary screen, biochemical, fluorescence polarization. 0.34% of 300,000 active. inhibition, % at 14.8 µM; in the data active = inhibition above about 28%
PABP FP inh – PABP poly(A) RNA binding inhibitors, primary screen, biochemical, fluorescence polarization, uHTS. inhibition, % at 35 µM. Polyadenylate-binding protein 1 (Homo sapiens), P11940. AID 2014, 2009. 1% of 290,000 active;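 also: calls also rest on retests at 20 µM and on dose response follow-up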
eIF4H FP inh – human eIF4H binding inhibitors, primary screen, translation initiation inhibitor project, biochemical, uHTS, fluorescence polarization; Eukaryotic translation initiation factor 4H (Homo sapiens), Q15056; eIF4H fluorescence polarization binding assay; inhibition, % at 35 µM; 0.94% of 290,000 active;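 also: calls also rest on retests at 20 µM and on dose response follow-up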
NS3 hel confirm – HCV NS3 helicase inhibitors, retest, confirmation, biochemical, Cy5 molecular beacon fluorescence, triplicate | shares compounds with HCV NS3 hel inh | NS3 helicase DNA unwinding | inhibition, % at 10.9 µM | 31% of 1,600 active;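 active = inhibition above the mean of all tested compounds plus 3 SD, cutoff set per campaign, cut at about 36% in these data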
FID counter trip – compounds displacing fluorescent DNA intercalator, artefact control for HCV NS3 helicase inhibitor project, biochemical, FID fluorescence, triplicate; shares compounds with HCV NS3 hel inh; DNA fluorescent intercalator displacement; inhibition, % at 7.9 µM; 4% of 1,600 active; in the data active = inhibition above about 37%;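 also: higher means more displacement of ethidium bromide from the DNA hairpin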
A number is an active result; . = inactive; ? = inconclusive; / = no result shown. An excerpt weighted towards active compounds, which were near 2.1% of everything screened. Unless noted, no rule for the calls is given here.

SMILES | ZTA DNA inh | MLLE-PAM2 inh | HCV NS3 hel inh | EBNA-1 inhibitor | PABP FP inh | eIF4H FP inh | NS3 hel confirm | FID counter trip
CC(NC(=O)C1CCC1)c1ccc(Cl)cc1 (configuration not stated) | . | . | . | . | . | . | / | /
COc1ccc(O)c(/C=N/NC(=S)NCCc2ccccc2)c1 | . | . | . | . | . | . | / | /
CC(=O)C1=C(O)C(=O)N(c2ccc(Br)cc2)C1c1cccc(F)c1 (configuration not stated) | . | . | 37 | . | . | . | . | .
Nc1ccc(C(CC(=O)O)n2cccc2)cc1 (configuration not stated) | . | . | 52 | . | 1.2 | 67 | . | .
C=CCn1c(SCC(=O)NCc2ccco2)nc2ccccc2c1=O | . | . | . | . | ? | . | / | /
CC(C)NC(=O)[C@H]1N2C(=O)c3ccccc3C2SC1(C)C (some centres not stated) | . | . | . | . | . | . | / | /
CN(C)c1ccc(/C=N/NC(=O)C(O)(c2ccccc2)c2ccccc2)o1 | . | . | 64.6 | . | . | . | . | .
Cc1sc2nc(COC(=O)c3ccc(N4CCCC(C)C4)c([N+](=O)[O-])c3)[nH]c(=O)c2c1C (configuration not stated) | . | . | . | . | . | . | / | /
S=c1nc(Cc2ccccc2)[nH]c2ccccc12 | . | . | . | . | . | . | / | /
c1ccc(CCn2nnnc2C(c2cccnc2)N2CCOCC2)cc1 (configuration not stated) | . | . | . | . | . | . | / | /
COc1cc(C(=O)N/N=C/c2ccc3c(c2)c2ccccc2n3C)ccc1O | / | . | . | / | . | . | / | /
COc1ccc(/C=C/c2nc3cc(-c4ccccc4)ccc3o2)cc1O | . | . | . | . | . | . | / | /
CSc1nsc2nc(=O)c(/C=C3\C(C)=Nc4ccc(C)cc43)c(N)n12 | . | . | . | . | . | ? | / | /
CC(=O)Oc1cccc(C(=O)Nc2cccc(C(=O)Nc3ccccc3C(=O)O)c2)c1 | . | . | . | . | . | . | / | /
O=c1c2ccccc2sc2nc(C3CCCCC3)n(Cc3ccco3)c(=O)c12 | / | . | 40 | / | . | . | . | .
Cc1ccc(C(=O)N/C(=C/c2ccco2)C(=O)N2CCC(C)CC2)cc1 | . | . | 47 | . | . | . | . | .
CCCc1nc(SCC(=O)c2ccc(OC)cc2)c2ccccc2n1 | . | . | . | . | . | . | / | /
CCOC(=O)c1ccc2c(c1)nc(-c1ccccn1)n2CC | . | . | 36 | . | . | . | . | .
COc1cc(/C=C2\C(=O)NN(c3ccccc3)C2=O)ccc1OCC(N)=O | . | / | . | . | . | . | / | /
COc1cccc(C(=O)Nc2nnc(S(=O)(=O)Nc3cccc(C)c3)s2)c1 | . | . | 46 | . | . | . | . | .
C#CCOC(=O)CCC(=O)Nc1cc(OC)nc(OC)n1 | / | / | . | / | . | . | / | /
Cc1cc(NS(=O)(=O)c2ccc(NC(=O)/C=C/c3c(F)cccc3Cl)cc2)nc(C)n1 | . | . | 36.4 | . | . | . | . | .
CCOC(=O)c1cc2c(ccn2C)n1CC(=O)N(Cc1ccccc1)c1ccc(F)cc1 | . | . | . | . | . | . | / | /
O=C(CSc1nc2scc(-c3ccco3)c2c(=O)n1-c1ccccc1)NCC1CCCO1 (configuration not stated) | . | . | 85.5 | . | . | . | . | .
Cc1ccc(NC(=O)COC(=O)Cn2cnc3c2c(=O)n(C)c(=O)n3C)c(Cl)c1 | . | . | . | . | . | . | / | /
Cc1ccc(N(C(=O)c2csnn2)C(C(=O)NC2CCCC2)c2ccncc2)c(C)c1 (configuration not stated) | . | . | 39 | . | . | . | . | .
COc1cc(/C=N/NC(=O)Cc2ccccc2)cc([N+](=O)[O-])c1O | . | . | . | . | . | . | / | /
